Calls of active or inactive are those of the source. No cut-off for these calls is given here.
Tests used:
[1] = Inhibition of recombinant human N-terminal His6-tagged PKBbeta S474D mutant (120 to 481 residues) expressed in baculovirus infected Sf21 cells assessed as remaining activity at 10 uM using crosstide peptide as substrate incubated for 30 mins in presence of [gamma-33P]ATP by filter binding method relative to control; conditions: condition cancer, 0.5 h
In short: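 Assays ran 30 min at 21 °C, robotically and in the linear range. Remaining activity is given relative to incubations lacking compound, as the average of triplicate determinations ± S.D.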

[2] = target: Calcium/calmodulin-dependent protein kinase kinase 2 (Homo sapiens) (UniProt Q96RR4); experiment: Inhibition of recombinant human N-terminal GST-tagged CAMKKbeta (1 to 541 residues) expressed in Escherichia coli assessed as remaining activity at 10 uM using DGEFLRTSCGSPNYAARRR as substrate incubated for 30 mins in presence of [gamma-33P]ATP by filter binding method relative to control
In short: (§1)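 Robotic radiometric panel assay, 30 min at room temperature (21 °C), with 10 mM magnesium acetate. […] Compound at 1 or 10 µM. Residual activity expressed relative to compound-free control; triplicate average ± S.D.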

[3] = target: Tyrosine-protein kinase Yes (Homo sapiens) (UniProt P07947); experiment: Inhibition of recombinant human N-terminal His6-tagged YES1 (1 to 543 residues) expressed in baculovirus infected Sf21 cells assessed as remaining activity at 1 uM using Poly(Glu,Tyr) as substrate incubated for 30 mins in presence of [gamma-33P]ATP by filter binding assay relative to control
In short: (§2)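 Radiometric panel assay run robotically at 21 °C for 30 min, linear in time and enzyme. […] Activity is expressed as percentage of the compound-omitted control, averaged from triplicates ± S.D.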

[4] = target: Calcium/calmodulin-dependent protein kinase kinase 2 (Homo sapiens) (UniProt Q96RR4); experiment: Inhibition of recombinant human N-terminal GST-tagged CAMKKbeta (1 to 541 residues) expressed in Escherichia coli assessed as remaining activity at 1 uM using DGEFLRTSCGSPNYAARRR as substrate incubated for 30 mins in presence of [gamma-33P]ATP by filter binding method relative to control; in short: as §1
[5] = target: Casein kinase II subunit alpha (Homo sapiens) (UniProt P68400); experiment: Inhibition of recombinant human N-terminal His6-tagged CK2alpha1 (2 to 391 residues) expressed in Escherichia coli assessed as remaining activity at 1 uM using RRRDDDSDDD as substrate incubated for 30 mins in presence of [gamma-33P]ATP by filter binding method relative to control; in short: as §2
[6] = target: Dual specificity tyrosine-phosphorylation-regulated kinase 3 (Homo sapiens) (UniProt O43781); experiment: Inhibition of recombinant human N-terminal GST-tagged DYRK3 (1 to 588 residues) expressed in Escherichia coli assessed as remaining activity at 1 uM using KKISGRLSPIMTEQ as substrate incubated for 30 mins in presence of [gamma-33P]ATP by filter binding method relative to control
In short: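 Radiometric kinase panel run robotically at 21 °C for 30 min, linear in time and enzyme. […] Activity expressed as percentage of control without inhibitor; triplicate determinations.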

[7] = target: Mitogen-activated protein kinase 14 (Homo sapiens) (UniProt Q16539); experiment: Inhibition of recombinant human N-terminal GST-tagged P38alpha (1 to 360 residues) expressed in Escherichia coli assessed as remaining activity at 1 uM using MBP as substrate incubated for 30 mins in presence of [gamma-33P]ATP by filter binding method relative to control
In short: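 Incubation was 30 min at room temperature (21 °C) under conditions linear with time and enzyme amount. Activity is reported as percent of control lacking compound, triplicate mean ± S.D.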

[8] = target: Mitogen-activated protein kinase 12 (Homo sapiens) (UniProt P53778); experiment: Inhibition of recombinant human N-terminal GST-tagged P38gamma (1 to 367 residues) expressed in Escherichia coli assessed as remaining activity at 1 uM using MBP as substrate incubated for 30 mins in presence of [gamma-33P]ATP by filter binding method relative to control
In short: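 Radiometric kinase panel run robotically at room temperature (21 °C) for 30 min, linear in time and enzyme. […] Activity is expressed as percent of control without compound, from triplicate determinations ± S.D.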

[9] = target: Dual specificity tyrosine-phosphorylation-regulated kinase 1A (Homo sapiens) (UniProt Q13627); experiment: Inhibition of recombinant human N-terminal GST-tagged DYRK1A (1 to 502 residues) expressed in Escherichia coli assessed as remaining activity at 10 uM using KKISGRLSPIMTEQ as substrate incubated for 30 mins in presence of [gamma-33P]ATP by filter binding method relative to control
In short: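 Run robotically for 30 min at 21 °C under linear conditions. Compound at 1 or 10 µM. Percentage activity remaining versus control without compound, triplicate mean ± S.D.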

[10] = target: Inhibitor of nuclear factor kappa-B kinase subunit beta (Homo sapiens) (UniProt O14920); experiment: Inhibition of recombinant human N-terminal His6-tagged IKKbeta (1 to 736 residues) expressed in baculovirus infected Sf21 cells assessed as remaining activity at 10 uM using LDDRHDSGLDSMKDEEY as substrate incubated for 30 mins in presence of [gamma-33P]ATP by filter binding method relative to control
In short: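 Profiling-centre panel assay performed robotically at 21 °C for 30 min, linear with time and enzyme. […] Values are percent of compound-free control activity, the mean of triplicates ± S.D.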

[11] = target: Insulin receptor-related protein (Homo sapiens) (UniProt P14616); experiment: Inhibition of recombinant human N-terminal His6-tagged IRR (944 to 1236 residues) expressed in baculovirus infected Sf21 cells assessed as remaining activity at 10 uM using MBP as substrate incubated for 30 mins in presence of [gamma-33P]ATP by filter binding method relative to control
MEF [12] = experiment: Inhibition of mTORC2 in serum starved MEF cells assessed as reduction IGF1-stimulated AKT phosphorylation at Thr308 residue at 100 to 1000 nM incubated for 20 mins by immunoblot analysis; type: cell-based; conditions: Mus musculus, dose 100-1000 nM
In short: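 Serum withdrawn 16 h. Inhibitor or vehicle given 30 min before stimulation with 50 ng/ml IGF-1 for 20 min. Lysed in Tris lysis buffer and immunoblotted for Akt Thr308 phosphorylation with ECL detection. Applies to HEK-293 and to wild-type, Rictor, Sin1 or mLST8 knockout MEFs. Three independent experiments.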

MEF [13] = experiment: Induction of cell cycle arrest in MEF cells assessed as accumulation at S phase at 3 uM incubated for 1 to 3 days by propidium iodide staining based flow cytometric analysis (reference value: 61.5 +/- 0.78%); type: toxicity; conditions: mouse, time 1-3 day
mTORC1 (Homo sapiens) = mTORC1 (Homo sapiens) (UniProt P42345+Q8N122+Q9BVC4); conditions: HEK293, dose 30-1000 nM, time 30.0 min
mTORC2 (Homo sapiens) = mTORC2 (Homo sapiens) (UniProt P42345+Q6R327+Q9BVC4+Q9BPZ7); conditions: HEK293, dose 30-1000 nM, time 30.0 min
[14] = target: Phosphatidylinositol 3-kinase catalytic subunit type 3 (Homo sapiens) (UniProt Q8NEB9); experiment: Inhibition of VPS34 (unknown origin) assessed as remaining activity at 10 uM using phosphatidylinositol as substrate incubated for 60 mins in presence of ATP relative to control
Phosphatidylinositol 3-kinase catalytic subunit type 3 (Homo sapiens), sequence (Q8NEB9 whole entry): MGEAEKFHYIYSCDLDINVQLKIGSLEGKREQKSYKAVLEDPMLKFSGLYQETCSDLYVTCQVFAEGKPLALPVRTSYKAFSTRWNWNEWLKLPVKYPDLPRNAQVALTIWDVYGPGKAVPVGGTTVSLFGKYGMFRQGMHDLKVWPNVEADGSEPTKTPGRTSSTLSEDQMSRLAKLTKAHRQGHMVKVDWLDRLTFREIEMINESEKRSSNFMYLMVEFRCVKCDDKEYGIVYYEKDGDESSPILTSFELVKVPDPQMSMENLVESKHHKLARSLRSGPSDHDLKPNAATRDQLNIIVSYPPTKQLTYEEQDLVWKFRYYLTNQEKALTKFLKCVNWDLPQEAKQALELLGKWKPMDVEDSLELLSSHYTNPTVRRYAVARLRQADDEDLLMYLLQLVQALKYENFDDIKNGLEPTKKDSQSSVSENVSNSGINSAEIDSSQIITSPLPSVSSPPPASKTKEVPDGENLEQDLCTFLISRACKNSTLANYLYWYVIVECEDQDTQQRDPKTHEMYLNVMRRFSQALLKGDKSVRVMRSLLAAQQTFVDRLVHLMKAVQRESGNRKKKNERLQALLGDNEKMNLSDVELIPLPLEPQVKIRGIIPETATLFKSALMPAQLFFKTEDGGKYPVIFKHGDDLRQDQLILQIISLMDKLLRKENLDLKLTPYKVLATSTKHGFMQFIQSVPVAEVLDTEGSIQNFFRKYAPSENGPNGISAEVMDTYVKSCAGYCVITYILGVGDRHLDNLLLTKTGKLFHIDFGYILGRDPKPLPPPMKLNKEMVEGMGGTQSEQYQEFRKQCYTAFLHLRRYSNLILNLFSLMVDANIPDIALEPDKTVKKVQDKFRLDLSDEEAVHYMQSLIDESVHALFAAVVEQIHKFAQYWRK

Calcium/calmodulin-dependent protein kinase kinase 2 (Homo sapiens), sequence (Q96RR4 2-588 limits assumed): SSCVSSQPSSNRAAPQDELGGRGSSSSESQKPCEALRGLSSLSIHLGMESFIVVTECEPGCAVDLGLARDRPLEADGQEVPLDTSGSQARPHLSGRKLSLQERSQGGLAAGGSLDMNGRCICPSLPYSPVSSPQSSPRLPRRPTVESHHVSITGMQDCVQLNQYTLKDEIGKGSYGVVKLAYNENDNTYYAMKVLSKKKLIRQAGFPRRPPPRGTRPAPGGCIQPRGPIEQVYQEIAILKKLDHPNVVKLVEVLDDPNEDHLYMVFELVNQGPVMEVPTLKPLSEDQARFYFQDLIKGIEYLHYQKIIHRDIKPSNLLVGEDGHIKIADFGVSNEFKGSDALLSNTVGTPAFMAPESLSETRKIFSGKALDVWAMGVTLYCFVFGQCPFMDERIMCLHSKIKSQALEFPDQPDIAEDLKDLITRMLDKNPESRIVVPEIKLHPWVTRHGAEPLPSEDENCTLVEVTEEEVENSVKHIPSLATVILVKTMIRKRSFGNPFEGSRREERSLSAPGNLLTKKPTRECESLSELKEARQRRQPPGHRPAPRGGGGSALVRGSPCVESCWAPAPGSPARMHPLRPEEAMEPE
Casein kinase II subunit alpha (Homo sapiens), sequence (P68400 whole entry, looked up, the tested form may be a part): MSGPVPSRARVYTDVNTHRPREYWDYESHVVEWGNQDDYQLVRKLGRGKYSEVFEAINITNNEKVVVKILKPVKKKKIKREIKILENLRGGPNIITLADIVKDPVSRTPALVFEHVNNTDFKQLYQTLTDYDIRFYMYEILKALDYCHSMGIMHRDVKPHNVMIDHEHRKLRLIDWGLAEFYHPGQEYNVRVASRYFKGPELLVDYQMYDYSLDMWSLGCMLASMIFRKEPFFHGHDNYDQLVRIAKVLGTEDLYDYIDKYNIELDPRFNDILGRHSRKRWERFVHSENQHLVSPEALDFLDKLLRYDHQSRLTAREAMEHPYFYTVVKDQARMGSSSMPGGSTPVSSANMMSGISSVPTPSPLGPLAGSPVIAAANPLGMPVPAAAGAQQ
Mitogen-activated protein kinase 12 (Homo sapiens), sequence (P53778 whole entry, the tested form may be a part): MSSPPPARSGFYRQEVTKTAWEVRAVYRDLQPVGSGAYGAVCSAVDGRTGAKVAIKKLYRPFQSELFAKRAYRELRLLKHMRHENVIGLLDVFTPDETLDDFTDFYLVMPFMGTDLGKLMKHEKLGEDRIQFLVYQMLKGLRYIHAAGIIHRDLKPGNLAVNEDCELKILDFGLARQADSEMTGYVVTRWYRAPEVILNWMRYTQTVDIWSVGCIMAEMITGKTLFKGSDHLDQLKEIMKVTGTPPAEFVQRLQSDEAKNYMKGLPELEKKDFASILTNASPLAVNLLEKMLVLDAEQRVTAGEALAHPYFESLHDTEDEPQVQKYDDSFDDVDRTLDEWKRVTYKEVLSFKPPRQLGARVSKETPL
Insulin receptor-related protein (Homo sapiens), sequence (P14616 27-742 limits assumed): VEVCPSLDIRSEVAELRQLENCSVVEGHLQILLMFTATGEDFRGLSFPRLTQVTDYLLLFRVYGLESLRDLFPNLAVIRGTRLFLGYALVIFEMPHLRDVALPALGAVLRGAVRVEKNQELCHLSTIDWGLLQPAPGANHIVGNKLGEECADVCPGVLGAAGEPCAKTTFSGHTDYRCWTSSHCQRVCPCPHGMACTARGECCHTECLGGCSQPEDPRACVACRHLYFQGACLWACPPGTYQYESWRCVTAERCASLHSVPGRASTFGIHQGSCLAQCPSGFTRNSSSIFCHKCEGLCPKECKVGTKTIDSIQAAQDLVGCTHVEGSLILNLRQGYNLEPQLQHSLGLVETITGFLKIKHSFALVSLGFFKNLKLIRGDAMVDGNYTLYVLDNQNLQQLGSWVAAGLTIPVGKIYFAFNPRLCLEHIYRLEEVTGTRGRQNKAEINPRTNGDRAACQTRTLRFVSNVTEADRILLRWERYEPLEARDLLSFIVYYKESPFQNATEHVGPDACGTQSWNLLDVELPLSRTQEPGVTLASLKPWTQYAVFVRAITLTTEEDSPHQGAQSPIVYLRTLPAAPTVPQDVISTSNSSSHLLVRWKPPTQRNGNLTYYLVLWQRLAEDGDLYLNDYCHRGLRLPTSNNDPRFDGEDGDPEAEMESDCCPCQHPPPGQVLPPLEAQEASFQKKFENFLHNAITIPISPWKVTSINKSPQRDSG
Insulin receptor-related protein (Homo sapiens), sequence (P14616 747-1297 limits assumed): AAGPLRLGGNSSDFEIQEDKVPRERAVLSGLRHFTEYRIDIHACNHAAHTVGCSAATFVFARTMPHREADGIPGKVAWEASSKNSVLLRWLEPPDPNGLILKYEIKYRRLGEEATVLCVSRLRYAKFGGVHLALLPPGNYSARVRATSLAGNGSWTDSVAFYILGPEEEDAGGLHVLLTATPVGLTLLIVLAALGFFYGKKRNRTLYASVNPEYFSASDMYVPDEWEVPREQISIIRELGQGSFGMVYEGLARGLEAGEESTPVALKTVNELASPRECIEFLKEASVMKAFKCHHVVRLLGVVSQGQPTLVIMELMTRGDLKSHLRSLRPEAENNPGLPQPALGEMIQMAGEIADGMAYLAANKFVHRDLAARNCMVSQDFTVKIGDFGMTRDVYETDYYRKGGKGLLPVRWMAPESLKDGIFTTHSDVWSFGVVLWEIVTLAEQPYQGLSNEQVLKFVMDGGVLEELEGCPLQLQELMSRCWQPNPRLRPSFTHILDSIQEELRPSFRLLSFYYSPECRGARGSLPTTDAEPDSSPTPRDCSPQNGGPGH
Mitogen-activated protein kinase 14 (Homo sapiens), sequence (Q16539 whole entry, the tested form may be a part): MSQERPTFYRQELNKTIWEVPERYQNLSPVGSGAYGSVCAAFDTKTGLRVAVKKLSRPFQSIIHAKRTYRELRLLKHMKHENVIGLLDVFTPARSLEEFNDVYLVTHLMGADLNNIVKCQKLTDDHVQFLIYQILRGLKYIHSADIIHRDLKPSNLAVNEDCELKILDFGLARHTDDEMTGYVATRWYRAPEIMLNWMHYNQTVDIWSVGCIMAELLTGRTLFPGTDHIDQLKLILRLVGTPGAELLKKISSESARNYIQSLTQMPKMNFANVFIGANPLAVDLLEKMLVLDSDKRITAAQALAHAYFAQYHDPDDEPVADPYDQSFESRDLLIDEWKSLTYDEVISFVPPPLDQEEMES
Dual specificity tyrosine-phosphorylation-regulated kinase 3 (Homo sapiens), sequence (O43781 whole entry, the tested form may be a part): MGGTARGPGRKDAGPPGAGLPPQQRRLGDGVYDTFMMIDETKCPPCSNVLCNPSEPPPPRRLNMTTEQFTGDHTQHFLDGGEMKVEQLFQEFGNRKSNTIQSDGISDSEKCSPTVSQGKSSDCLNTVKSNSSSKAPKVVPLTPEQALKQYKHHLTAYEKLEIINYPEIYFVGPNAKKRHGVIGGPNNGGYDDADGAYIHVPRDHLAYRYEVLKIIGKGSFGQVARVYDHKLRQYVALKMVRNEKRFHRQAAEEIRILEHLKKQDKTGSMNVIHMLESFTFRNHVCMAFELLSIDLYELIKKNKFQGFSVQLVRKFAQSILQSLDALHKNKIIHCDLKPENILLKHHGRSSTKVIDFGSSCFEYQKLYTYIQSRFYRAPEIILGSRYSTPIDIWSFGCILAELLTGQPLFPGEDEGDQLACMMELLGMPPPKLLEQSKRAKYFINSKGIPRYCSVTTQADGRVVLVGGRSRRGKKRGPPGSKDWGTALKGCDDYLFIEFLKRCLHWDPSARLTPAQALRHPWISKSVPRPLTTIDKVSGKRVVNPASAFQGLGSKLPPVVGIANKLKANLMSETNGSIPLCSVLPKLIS
Tyrosine-protein kinase Yes (Homo sapiens), sequence (P07947 2-543 limits assumed): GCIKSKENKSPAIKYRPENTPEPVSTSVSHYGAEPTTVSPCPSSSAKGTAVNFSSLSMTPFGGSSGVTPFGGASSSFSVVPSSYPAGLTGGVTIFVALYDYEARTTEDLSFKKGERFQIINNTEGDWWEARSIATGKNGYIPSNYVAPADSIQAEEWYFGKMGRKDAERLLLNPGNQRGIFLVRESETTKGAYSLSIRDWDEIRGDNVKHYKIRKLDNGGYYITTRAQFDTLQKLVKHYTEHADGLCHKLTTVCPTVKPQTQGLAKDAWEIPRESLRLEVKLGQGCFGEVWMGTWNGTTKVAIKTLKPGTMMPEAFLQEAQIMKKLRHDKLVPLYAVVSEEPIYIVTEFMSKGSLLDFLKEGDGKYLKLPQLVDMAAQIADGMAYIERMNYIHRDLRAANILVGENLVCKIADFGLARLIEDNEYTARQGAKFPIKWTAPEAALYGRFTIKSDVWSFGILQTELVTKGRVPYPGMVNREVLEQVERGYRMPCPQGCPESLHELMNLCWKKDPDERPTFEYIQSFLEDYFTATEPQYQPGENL

In the case of `COc1ccc(-c2ccc3c(N4CCOCC4)nc(N4C[C@@H](C)O[C@@H](C)C4)nc3n2)cc1CO` [Ku-0063794], the Activity [1] is reported as 107%, the Activity [2] is reported as 94% and the Activity [3] is reported as 94%. For the same compound, the Activity [4] was 108%, the Activity [5] was 104% and the Activity [6] was 88%. For the same compound, the Activity [7] was 101%, the Activity [8] was 89% and the Activity [9] was 80%. The Activity [10] was 89%, the Activity [11] was 71% and the inhibition (MEF [12]) was “Active”. For the same compound, the Activity (MEF [13]) was 46.9%, the inhibition (mTORC1 (Homo sapiens)) was “Dose-Dependent Effect” and the inhibition (mTORC2 (Homo sapiens)) was “Active”. It also gave an Activity [14] of 93%.

— ChEMBL document CHEMBL5678799 (Biochem J, 2009)
